According to ChEMBL document CHEMBL1154716, “Synthesis of some new S-triazine based chalcones and their derivatives as potent antimicrobial agents” (2010):
In brackets after ≈: the same amount, converted by molar mass. Activity calls are given as the source filed them. The rule behind the calls is not given here.

Assays:
Bacillus cereus [1] = assay: Antimicrobial activity against Bacillus cereus at 10 ug/disk after 24 hrs by disk diffusion assay; type: functional; details: for zone of inhibition at 10 µg/disc: read-out: IZ
In short: (§1)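 Disc diffusion on 4 mm filter discs. Bacteria are grown overnight in LB at 28 C, then adjusted in saline to 1.0 × 10^5 cfu/ml. The suspension is mixed into top agar over peptone agar plates. Plates are incubated 24 h at 28 C, and growth-inhibition zone diameter is measured. Streptomycin and ampicillin controls are applied from a 1 mg/ml stock. Tests are done in duplicate.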

Micrococcus flavus [2] = assay: Antimicrobial activity against Micrococcus flavus at 10 ug/disk after 24 hrs by disk diffusion assay; type: functional; details: for zone of inhibition at 10 µg/disc: read-out: IZ; in short: as §1
Staphylococcus aureus [3] = assay: Antimicrobial activity against Staphylococcus aureus at 10 ug/disk after 24 hrs by disk diffusion assay; type: functional; details: for zone of inhibition at 10 µg/disc: read-out: IZ; in short: as §1
Escherichia coli [4] = assay: Antimicrobial activity against Escherichia coli at 10 ug/disk after 24 hrs by disk diffusion assay; type: functional; details: for zone of inhibition at 10 µg/disc: read-out: IZ; in short: as §1
Pseudomonas aeruginosa [5] = assay: Antimicrobial activity against Pseudomonas aeruginosa at 10 ug/disk after 24 hrs by disk diffusion assay; type: functional; in short: as §1
Enterobacter cloacae [6] = assay: Antimicrobial activity against Enterobacter cloacae at 10 ug/disk after 24 hrs by disk diffusion assay; type: functional; details: for zone of inhibition at 10 µg/disc: read-out: IZ; in short: as §1
Salmonella typhimurium [7] = assay: Antimicrobial activity against Salmonella Typhimurium at 10 ug/disk after 24 hrs by disk diffusion assay; type: functional, organism-based; details: Salmonella enterica subsp. enterica serovar Typhimurium; in short: as §1
Listeria monocytogenes [8] = assay: Antimicrobial activity against Listeria monocytogenes at 10 ug/disk after 24 hrs by disk diffusion assay; type: functional; in short: as §1
Bacillus cereus [9] = assay: Antimicrobial activity against Bacillus cereus at 1 umol/disk after 24 hrs by disk diffusion assay; type: functional; in short: as §1
Micrococcus flavus [10] = assay: Antimicrobial activity against Micrococcus flavus at 1 umol/disk after 24 hrs by disk diffusion assay; type: functional; in short: as §1
Staphylococcus aureus [11] = assay: Antimicrobial activity against Staphylococcus aureus at 1 umol/disk after 24 hrs by disk diffusion assay; type: functional; in short: as §1
Escherichia coli [12] = assay: Antimicrobial activity against Escherichia coli at 1 umol/disk after 24 hrs by disk diffusion assay; type: functional; in short: as §1
Enterobacter cloacae [13] = assay: Antimicrobial activity against Enterobacter cloacae at 1 umol/disk after 24 hrs by disk diffusion assay; type: functional; in short: as §1
Salmonella typhimurium [14] = assay: Antimicrobial activity against Salmonella Typhimurium at 1 umol/disk after 24 hrs by disk diffusion assay; type: functional, organism-based; details: Salmonella enterica subsp. enterica serovar Typhimurium; in short: as §1
Listeria monocytogenes [15] = assay: Antimicrobial activity against Listeria monocytogenes at 1 umol/disk after 24 hrs by disk diffusion assay; type: functional; in short: as §1
Bacillus cereus [16] = assay: Antimicrobial activity against Bacillus cereus at 1 umol/spot after 18 hrs by TLC-bioautographic method; type: functional
In short: (§2)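 TLC bioautography. Samples are spotted on silica gel TLC plates, then sprayed with bacteria (1.0 × 10^5 cfu/ml) in tryptic soy broth. Plates are incubated 18 h at 37 C and sprayed with 3% aqueous p-iodonitrotetrazolium violet. After a further 3 h, growth is stopped with 70% EtOH. White zones on a pink background are scored as inhibition-zone diameter with standard errors.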

Micrococcus flavus [17] = assay: Antimicrobial activity against Micrococcus flavus at 1 umol/spot after 18 hrs by TLC-bioautographic method; type: functional; in short: as §2
Staphylococcus aureus [18] = assay: Antimicrobial activity against Staphylococcus aureus at 1 umol/spot after 18 hrs by TLC-bioautographic method; type: functional; in short: as §2
Escherichia coli [19] = assay: Antimicrobial activity against Escherichia coli at 1 umol/spot after 18 hrs by TLC-bioautographic method; type: functional; in short: as §2
Pseudomonas aeruginosa [20] = assay: Antimicrobial activity against Pseudomonas aeruginosa at 1 umol/spot after 18 hrs by TLC-bioautographic method; type: functional; in short: as §2
Enterobacter cloacae [21] = assay: Antimicrobial activity against Enterobacter cloacae at 1 umol/spot after 18 hrs by TLC-bioautographic method; type: functional; in short: as §2
Salmonella typhimurium [22] = assay: Antimicrobial activity against Salmonella Typhimurium at 1 umol/spot after 18 hrs by TLC-bioautographic method; type: functional; in short: as §2
Listeria monocytogenes [23] = assay: Antimicrobial activity against Listeria monocytogenes at 1 umol/spot after 18 hrs by TLC-bioautographic method; type: functional; in short: as §2
Bacillus cereus [24] = assay: Antimicrobial activity against Bacillus cereus after 24 hrs by microdilution technique; type: functional
In short: (§3)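 Broth microdilution in LB medium. Inoculum is 1.0 × 10^4 cfu per well, from a saline-adjusted suspension of 1.0 × 10^5 cfu/ml. Compounds are dissolved in DMSO. Incubated 24 h at 28 C. MIC is the lowest concentration with no visible growth under a binocular microscope. MBC is read by subculture into fresh broth for 72 h, with no growth taken as 99.5% kill. OD is read at 655 nm.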

Micrococcus flavus [25] = assay: Antimicrobial activity against Micrococcus flavus after 24 hrs by microdilution technique; type: functional; in short: as §3
Staphylococcus aureus [26] = assay: Antimicrobial activity against Staphylococcus aureus after 24 hrs by microdilution technique; type: functional; in short: as §3
Escherichia coli [27] = assay: Antimicrobial activity against Escherichia coli after 24 hrs by microdilution technique; type: functional; in short: as §3
Pseudomonas aeruginosa [28] = assay: Antimicrobial activity against Pseudomonas aeruginosa after 24 hrs by microdilution technique; type: functional; in short: as §3
Enterobacter cloacae [29] = assay: Antimicrobial activity against Enterobacter cloacae after 24 hrs by microdilution technique; type: functional; in short: as §3
Salmonella typhimurium [30] = assay: Antimicrobial activity against Salmonella Typhimurium after 24 hrs by microdilution technique; type: functional, Salmonella enterica subsp. enterica serovar Typhimurium; details: Salmonella enterica; in short: as §3
Listeria monocytogenes [31] = assay: Antimicrobial activity against Listeria monocytogenes after 24 hrs by microdilution technique; type: functional; in short: as §3
Pseudomonas aeruginosa [32] = assay: Antimicrobial activity against Pseudomonas aeruginosa at 1 umol/disk after 24 hrs by disk diffusion assay; type: functional; in short: as §1
[33] = Salmonella enterica subsp. enterica serovar Typhimurium

SMILES	inhibition zone (IZ) (Salmonella typhimurium [7])	inhibition zone (IZ) (Listeria monocytogenes [8])	inhibition zone (IZ) (Micrococcus flavus [10])	inhibition zone (IZ) (Escherichia coli [12])	inhibition zone (IZ) (Salmonella typhimurium [14])	inhibition zone (IZ) (Listeria monocytogenes [15])	inhibition zone (IZ) (Bacillus cereus [16])	inhibition zone (IZ) (Micrococcus flavus [17])	inhibition zone (IZ) (Staphylococcus aureus [18])	inhibition zone (IZ) (Escherichia coli [19])	inhibition zone (IZ) (Pseudomonas aeruginosa [20])	inhibition zone (IZ) (Enterobacter cloacae [21])	inhibition zone (IZ) (Listeria monocytogenes [23])	MBC (Bacillus cereus [24])	MIC (Bacillus cereus [24])	MBC (Micrococcus flavus [25])	MIC (Micrococcus flavus [25])	MBC (Staphylococcus aureus [26])	MIC (Staphylococcus aureus [26])	MBC (Escherichia coli [27])	also measured
COc1ccccc1/C=C/C(=O)c1ccc(Nc2nc(Nc3ccccc3)nc(Nc3ccccc3)n2)cc1	inactive	inactive	inactive	inactive	inactive	inactive	0.06 millimeter	inactive	0.07 millimeter	inactive	inactive	0.08 millimeter	0.08 millimeter	268 µM (≈ 138 µg/mL)	134 µM (≈ 69 µg/mL)	536 µM (≈ 276 µg/mL)	268 µM (≈ 138 µg/mL)	268 µM (≈ 138 µg/mL)	134 µM (≈ 69 µg/mL)	268 µM (≈ 138 µg/mL)	inhibition zone (IZ) (Bacillus cereus [1]): inactive; inhibition zone (IZ) (Micrococcus flavus [2]): inactive; inhibition zone (IZ) (Staphylococcus aureus [3]): inactive; inhibition zone (IZ) (Escherichia coli [4]): inactive; zone of inhibition at 10 µg/disc (Pseudomonas aeruginosa [5]; read-out: IZ): 6 mm; inhibition zone (IZ) (Enterobacter cloacae [6]): inactive; inhibition zone (IZ) (Bacillus cereus [9]): inactive; inhibition zone (IZ) (Staphylococcus aureus [11]): inactive; inhibition zone (IZ) (Enterobacter cloacae [13]): inactive; inhibition zone (IZ) (Salmonella typhimurium [22]; [33]): inactive; MIC (Escherichia coli [27]): 134 µM (≈ 69 µg/mL); MBC (Pseudomonas aeruginosa [28]): 536 µM (≈ 276 µg/mL); MIC (Pseudomonas aeruginosa [28]): 268 µM (≈ 138 µg/mL); MBC (Enterobacter cloacae [29]): 536 µM (≈ 276 µg/mL); MIC (Enterobacter cloacae [29]): 268 µM (≈ 138 µg/mL); MBC (Salmonella typhimurium [30]): 536 µM (≈ 276 µg/mL); MIC (Salmonella typhimurium [30]): 268 µM (≈ 138 µg/mL); MBC (Listeria monocytogenes [31]): 536 µM (≈ 276 µg/mL); MIC (Listeria monocytogenes [31]): 268 µM (≈ 138 µg/mL)
CN[C@@H]1[C@H](O[C@H]2[C@H](O[C@H]3[C@H](O)[C@@H](O)[C@H](N=C(N)N)[C@@H](O)[C@@H]3N=C(N)N)O[C@@H](C)[C@]2(O)C=O)O[C@@H](CO)[C@H](O)[C@H]1O [STREPTOMYCIN]	inactive	inactive	0.1 millimeter	0.06 millimeter	inactive	inactive	0.08 millimeter	0.05 millimeter	0.04 millimeter	0.06 millimeter	0.08 millimeter	0.07 millimeter	0.08 millimeter	86 µM (≈ 50 µg/mL)	43 µM (≈ 25 µg/mL)	172 µM (≈ 100 µg/mL)	86 µM (≈ 50 µg/mL)	344 µM (≈ 200 µg/mL)	172 µM (≈ 100 µg/mL)	344 µM (≈ 200 µg/mL)	zone of inhibition at 10 µg/disc (Bacillus cereus [1]): 18 mm; zone of inhibition at 10 µg/disc (Micrococcus flavus [2]): 20 mm; zone of inhibition at 10 µg/disc (Staphylococcus aureus [3]): 13 mm; zone of inhibition at 10 µg/disc (Escherichia coli [4]): 10 mm; inhibition zone (IZ) (Pseudomonas aeruginosa [5]): inactive; zone of inhibition at 10 µg/disc (Enterobacter cloacae [6]): 12 mm; inhibition zone (IZ) (Pseudomonas aeruginosa [32]): inactive; inhibition zone (IZ) (Salmonella typhimurium [22]): 0.08 millimeter; MIC (Escherichia coli [27]): 172 µM (≈ 100 µg/mL); MBC (Pseudomonas aeruginosa [28]): 344 µM (≈ 200 µg/mL); MIC (Pseudomonas aeruginosa [28]): 172 µM (≈ 100 µg/mL); MBC (Enterobacter cloacae [29]): 344 µM (≈ 200 µg/mL); MIC (Enterobacter cloacae [29]): 172 µM (≈ 100 µg/mL); MBC (Salmonella typhimurium [30]): 344 µM (≈ 200 µg/mL); MIC (Salmonella typhimurium [30]): 172 µM (≈ 100 µg/mL); MBC (Listeria monocytogenes [31]): 516 µM (≈ 300 µg/mL); MIC (Listeria monocytogenes [31]): 258 µM (≈ 150 µg/mL)
CC1(C)S[C@@H]2[C@H](NC(=O)[C@H](N)c3ccccc3)C(=O)N2[C@H]1C(=O)O [AMPICILLIN]	inactive	inactive	0.03 millimeter	0.02 millimeter	inactive	inactive	inactive	inactive	inactive	inactive	inactive	inactive	inactive	372 µM (≈ 130 µg/mL)	248 µM (≈ 86.7 µg/mL)	372 µM (≈ 130 µg/mL)	248 µM (≈ 86.7 µg/mL)	372 µM (≈ 130 µg/mL)	248 µM (≈ 86.7 µg/mL)	492 µM (≈ 172 µg/mL)	zone of inhibition at 10 µg/disc (Bacillus cereus [1]): 10 mm; zone of inhibition at 10 µg/disc (Micrococcus flavus [2]): 8 mm; zone of inhibition at 10 µg/disc (Staphylococcus aureus [3]): 8 mm; zone of inhibition at 10 µg/disc (Escherichia coli [4]): 6 mm; inhibition zone (IZ) (Pseudomonas aeruginosa [5]): inactive; zone of inhibition at 10 µg/disc (Enterobacter cloacae [6]): 6 mm; inhibition zone (IZ) (Pseudomonas aeruginosa [32]): inactive; inhibition zone (IZ) (Salmonella typhimurium [22]; [33]): inactive; MIC (Escherichia coli [27]): 372 µM (≈ 130 µg/mL); MBC (Pseudomonas aeruginosa [28]): 1240 µM (≈ 433 µg/mL); MIC (Pseudomonas aeruginosa [28]): 744 µM (≈ 260 µg/mL); MBC (Enterobacter cloacae [29]): 492 µM (≈ 172 µg/mL); MIC (Enterobacter cloacae [29]): 372 µM (≈ 130 µg/mL); MBC (Salmonella typhimurium [30]): 492 µM (≈ 172 µg/mL); MIC (Salmonella typhimurium [30]): 248 µM (≈ 86.7 µg/mL); MBC (Listeria monocytogenes [31]): 744 µM (≈ 260 µg/mL); MIC (Listeria monocytogenes [31]): 372 µM (≈ 130 µg/mL)
